Measured values as given in paper PMC3662534 (Molecular cancer therapeutics, 2009).
“Also recorded” adds a separate entry of the source. Positions of bridges follow the written chain, without caps; N, C: chain ends. Non-standard residues stand in square brackets, D forms with d. Residues, ends and D or L forms follow the SMILES beside them. *: point of attachment. DTPA = O=C(O)CN(CCN(CC(=O)O)CC(=O)O)CCN(CC(=O)O)CC(=O)*; dPen = CC(C)(S)[C@@H](N)C(=O)O

Columns and labels:
[1] = target: human delta-opioid receptor (δOR) (Homo sapiens, UniProt P41143); details: saturation binding to δOR in CHO/MC4R/δOR cells
[2] = tested on: Hek293/MC4R/CCK2R cells; assay: Cell fluorescence imaging of Cy5 labeled ligand binding and internalization; type: cell-based, human
Summary of the method: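 Live stable Hek293/MC4R/CCK2R cells on coverslips were held in a 37°C stage chamber. Cells were incubated with 0.8 nM Cy5-tagged heterobivalent ligand (15 sec, or 3 min in the legend) and rinsed with ligand-free medium. Images were taken immediately and 7 min later by CCD camera, with Cy5 excitation at 640 nm (20 nm bandpass) and emission at 690 nm (30 nm filter).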

[3] = tested on: Hek293 cells expressing MC4R and/or CCK2R; assay: Cytotoxicity, celltiter-Glo luminescent cell viability assay; type: cell-based, human; details: 1 μM, dual receptor expressing (target) cells, 24 and 48 h

human delta-opioid receptor (δOR), sequence (P41143 whole entry): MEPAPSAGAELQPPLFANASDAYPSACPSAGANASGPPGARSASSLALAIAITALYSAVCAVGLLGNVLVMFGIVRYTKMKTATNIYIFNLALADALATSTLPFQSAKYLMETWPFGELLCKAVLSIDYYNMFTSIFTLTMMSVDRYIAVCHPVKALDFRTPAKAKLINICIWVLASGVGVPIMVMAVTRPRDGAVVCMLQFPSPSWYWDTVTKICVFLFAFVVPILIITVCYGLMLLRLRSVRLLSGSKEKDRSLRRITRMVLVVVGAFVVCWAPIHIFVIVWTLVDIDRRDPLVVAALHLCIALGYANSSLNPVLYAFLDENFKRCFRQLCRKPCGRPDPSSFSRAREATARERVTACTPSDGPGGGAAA

For `CC1(C)SSC[C@@H](C(=O)N[C@@H](Cc2ccccc2)C(=O)N[C@@H](CCCCNC(=O)CN(CCN(CCN(CC(=O)O)CC(=O)O)CC(=O)O)CC(=O)O)C(N)=O)NC(=O)[C@H](Cc2ccccc2)NC(=O)CNC(=O)[C@@H]1NC(=O)[C@@H](N)Cc1ccc(O)cc1` [Eu-DPLCE, H-Tyr-c[DPen-Gly-Phe-Cys]-Phe-Lys(Eu-(DTPA))-NH2] (H-Y[dPen]GFCFK(DTPA)-NH2; disulfide 2-5), the Bmax [1] was 24,000 ± 2,000 AFU.

For “Ac-MSH7-PEGO-[Pro-Gly]3-Lys(Cy5)-PEGO-CCK6-NH2”, the “internalization of receptor/ligand complex” value ([2]; by 10 minutes, no significant loss of ligand on adding CCK ligand 50 μM) was “substantially internalized” and the “binding to the cell surface (Cy5 fluorescence)” value ([2]; immediately following incubation, 15 sec with 0.8 nM) was “significant binding to the cell surface”.

cholecystokinin-8 [CCK] was tested, and the cell viability [3] was “reduced viability; also recorded: toxicity”.
